One block for each molecule: values may come before it.
Key:
estrogenic potency = details: cited from earlier work
arylsulfatase = test: Arylsulfatase inhibition assay; type: biochemical, Helix pomatia; details: for type of inhibition of arylsulfatase: Lineweaver–Burk plot; for reversibility of inhibition of arylsulfatase: enzyme activity vs enzyme concentration at four inhibitor concentrations
β-glucuronidase = test: β-Glucuronidase inhibition assay; type: biochemical, H. pomatia; details: for reversibility of inhibition of β-glucuronidase: enzyme activity vs enzyme concentration at four inhibitor concentrations
In short: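 H. pomatia β-glucuronidase (type H-1), stock 10 U/mL in 0.5 M Tris-HCl pH 7.0. Incubated 1 h at 37 °C in 0.1 M phosphate buffer pH 7.0 with pNPG (5 mM stock) and test compound or water control. Stopped with 0.5 M NaOH; pNP read at 400 nm. Final H2O2 1–10,000 μM; NaClO and PAA 1–1000 μM. Triplicates; % inhibition relative to control without test compound.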

Structure (SMILES): CCCCC(CC)COC(=O)c1ccccc1C(=O)OCC(CC)CCCC (stereo not shown) [DEHP, di-2-(ethylhexyl) phthalate]
estrogenic potency (estrogenic potency): 10^–7

type of inhibition of arylsulfatase (arylsulfatase): competitive
reversibility of inhibition of arylsulfatase (arylsulfatase): reversible
inhibition of arylsulfatase under weak alkaline condition (in words) (arylsulfatase; pH 8): reduced inhibition
differences in the inhibition of arylsulfatase across pH (in words) (arylsulfatase; pH range of 5–7): no significant differences
inhibition on β-glucuronidase (in words) (β-glucuronidase; pH 7.0, tested 1-10,000 μM): no inhibition
Structure (SMILES): OO [H2O2, hydrogen peroxide]

Structure (SMILES): CC(=O)OO [PAA, peracetic acid]
type of inhibition of arylsulfatase (arylsulfatase): noncompetitive
reversibility of inhibition of arylsulfatase (arylsulfatase): reversible
inhibition of arylsulfatase at pH 8 (in words) (arylsulfatase; pH 8, concentration below 1 mM): nearly no inhibition
type of inhibition of β-glucuronidase (β-glucuronidase; Lineweaver–Burk plot): noncompetitive
reversibility of inhibition of β-glucuronidase (β-glucuronidase): reversible
maximum inhibition degree on β-glucuronidase (β-glucuronidase; pH 7.0, tested up to 1000 μM): about 60%

Structure (SMILES): [Cd] [cadmium]
estrogenic potency (in words) (estrogenic potency): no estrogenic potency at all

reversibility of inhibition of arylsulfatase (arylsulfatase): irreversible
IC50 (arylsulfatase; read-out: IC50 on arylsulfatase at pH 5.0, pH 5.0): 7.64 ± 0.61 µM
reversibility of inhibition of β-glucuronidase (β-glucuronidase): irreversible
Structure (SMILES): OCl [hypochlorite]

From publication PMC8014925 (ACS Omega, 2021)
